Here are results for nine molecules from ChEMBL document CHEMBL2434951, “Synthesis and antimicrobial activity of polyhalobenzonitrile quinazolin-4(3H)-one derivatives” (2013).

The structures appear in SMILES notation. Converted amounts (≈) assume the structure as drawn. The source made the active and inactive calls. The rule behind the calls is not given here.

Common to all, as to type: functional
In assay [1] the test system is Pseudomonas aeruginosa. As to the kind of experiment: Antibacterial activity against Pseudomonas aeruginosa ATCC 15442 assessed as growth inhibition after 24 hrs by liquid dilution method. The gist of the method:
(§1)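 Liquid (tube) dilution. Compounds and positive controls in DMSO at 11 concentrations from 0.98 upward. Each tube held 1 mL compound solution plus bacterial or fungal inoculum and sterile water. Incubated 24 h, then checked for turbidity; MIC is the lowest concentration without growth. Chlorothalonil, norfloxacin and fluconazole as standards.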

Assay [2] deals with Bacillus cereus. As to the kind of experiment: Antibacterial activity against Bacillus cereus ATCC 14579 assessed as growth inhibition after 24 hrs by liquid dilution method. The settings on record: ATCC 14579, 24 h. An outline of the steps:
as §1

Assay [3] has as its system Staphylococcus aureus. The assay is described as follows: Antibacterial activity against Staphylococcus aureus ATCC 6538 assessed as growth inhibition at 1000 ug/mL after 24 hrs by disk diffusion assay. As to conditions: for zone of inhibition at 1000 µg/mL: ATCC 6538, 24 h, read-out: DIZ. An outline of the steps: (§2)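 Disk diffusion on nutrient agar, inoculum spread evenly. Disks of 6 mm Whatman No. 1 paper, dry-heat sterilized at 121 °C for 1 h, soaked in test compound at 1000 (micro)g/mL. Norfloxacin and chlorothalonil disks as positive controls, DMSO disks as negative control. Plates incubated 24 h at 37 °C. Inhibition zone diameter measured in mm.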
A general note: Agar diffusion results depend on both activity and mobility in agar.

Assay [4] has as its system Staphylococcus aureus. The assay is described as follows: Antibacterial activity against Staphylococcus aureus ATCC 6538 assessed as growth inhibition after 24 hrs by liquid dilution method. The gist of the method:
as §1

The subject of assay [5] is Pseudomonas aeruginosa. The assay is described as follows: Antibacterial activity against Pseudomonas aeruginosa ATCC 15442 assessed as growth inhibition at 1000 ug/mL after 24 hrs by disk diffusion assay. As to conditions: ATCC 15442, 24 h, read-out: DIZ. An outline of the steps:
as §2

The subject of assay [6] is Escherichia coli. As to the kind of experiment: Antibacterial activity against Escherichia coli ATCC 8099 assessed as growth inhibition at 1000 ug/mL after 24 hrs by disk diffusion assay. The settings on record: for zone of inhibition at 1000 µg/mL: ATCC 8099, 24 h, read-out: DIZ. An outline of the steps:
as §2

A further assay relates to Candida albicans. The assay is described as follows: Antifungal activity against Candida albicans ATCC 10231 assessed as growth inhibition at 1000 ug/mL after 24 hrs by disk diffusion assay. The settings on record: for zone of inhibition at 1000 µg/mL: ATCC 10231, 24 h, read-out: DIZ. An outline of the steps:
as §2

The subject of assay [7] is Escherichia coli. The assay is described as follows: Antibacterial activity against Escherichia coli ATCC 8099 assessed as growth inhibition after 24 hrs by liquid dilution method. The gist of the method: as §1
For assay [8], the system named is Bacillus cereus. The assay is described as follows: Antibacterial activity against Bacillus cereus ATCC 14579 assessed as growth inhibition at 1000 ug/mL after 24 hrs by disk diffusion assay. As to conditions: ATCC 14579, 24 h, read-out: DIZ. An outline of the steps:
as §2

By MIC is commonly meant the lowest concentration that inhibits growth of the organism. For `Cc1ccc(Nc2c(Cl)c(Cl)c(C#N)c(Cl)c2C#N)c(Nc2ccc([N+](=O)[O-])c3nc[nH]c(=O)c23)c1`, the minimal inhibitory concentration (MIC) with Pseudomonas aeruginosa [1] (ATCC 15442, 24 h) is 417 µg/mL (≈ 771 µM); in the assay with Bacillus cereus [2], 52.1 µg/mL (≈ 96.3 µM); in the assay with Staphylococcus aureus [4] (ATCC 6538, 24 h), 500 µg/mL (≈ 925 µM); in the assay on Escherichia coli [7] (ATCC 8099, 24 h), 417 µg/mL (≈ 771 µM). In addition, the zone of inhibition at 1000 µg/mL was 9.3 mm with Staphylococcus aureus [3]; 9.5 mm in the assay with Pseudomonas aeruginosa [5]; 9 mm with Escherichia coli [6]; 7.5 mm in the assay with Candida albicans; 10.7 mm in the assay with Bacillus cereus [8].

In the case of `Cc1ccc(Nc2ccc(Nc3c(Cl)c(Cl)c(C#N)c(Cl)c3C#N)c3nc[nH]c(=O)c23)cc1C`, the MIC result in the assay with Pseudomonas aeruginosa [1] is “inactive”. Besides, the MIC was found to be 0.8 µg/mL (≈ 1.57 µM) in the assay on Bacillus cereus [2]; 15.6 µg/mL (≈ 30.6 µM) with Staphylococcus aureus [4] (ATCC 6538, 24 h); 83.3 µg/mL (≈ 163 µM) in the assay on Escherichia coli [7] (ATCC 8099, 24 h). Besides, the zone of inhibition at 1000 µg/mL in the assay with Staphylococcus aureus [3] amounted to 8.5 mm; in the assay with Pseudomonas aeruginosa [5], 9.4 mm; in the assay on Escherichia coli [6], 10.8 mm; in the assay on Candida albicans, 10 mm; in the assay on Bacillus cereus [8], 11 mm.

Turning to `N#Cc1c(Cl)c(Cl)c(Nc2ccc(Nc3ccc(Cl)cc3)c3c(=O)[nH]cnc23)c(C#N)c1Cl`, the minimal inhibitory concentration (MIC) was determined as 417 µg/mL (≈ 807 µM) in the assay with Pseudomonas aeruginosa [1] (ATCC 15442, 24 h); 83.3 µg/mL (≈ 161 µM) in the assay with Bacillus cereus [2]; 4.7 µg/mL (≈ 9.11 µM) in the assay with Staphylococcus aureus [4] (ATCC 6538, 24 h); 333 µg/mL (≈ 646 µM) in the assay with Escherichia coli [7] (ATCC 8099, 24 h). The zone of inhibition at 1000 µg/mL with Staphylococcus aureus [3] was determined as 8.8 mm; in the assay with Pseudomonas aeruginosa [5] it was 9.5 mm; in the assay with Escherichia coli [6], 9 mm; with Candida albicans, 9.5 mm; in the assay with Bacillus cereus [8] it was 9 mm.

As to `N#Cc1c(F)c(Cl)c(Nc2ccc(Nc3ccc(Cl)cc3)c3c(=O)[nH]cnc23)c(C#N)c1F`, the minimum inhibitory concentration (MIC) in the assay with Pseudomonas aeruginosa [1] (ATCC 15442, 24 h) came out at 500 µg/mL (≈ 1030 µM); with Bacillus cereus [2], 41.7 µg/mL (≈ 86.3 µM); in the assay with Staphylococcus aureus [4] (ATCC 6538, 24 h), 20.8 µg/mL (≈ 43 µM); in the assay on Escherichia coli [7] (ATCC 8099, 24 h), 208 µg/mL (≈ 431 µM). The zone of inhibition at 1000 µg/mL in the assay on Staphylococcus aureus [3] is 9.7 mm; in the assay with Pseudomonas aeruginosa [5], 12 mm; in the assay on Escherichia coli [6], 9 mm; with Candida albicans, 8.5 mm; in the assay on Bacillus cereus [8], 10.4 mm.

In the case of `Cc1ccccc1Nc1ccc(N)c2nc[nH]c(=O)c12`, the minimal inhibitory concentration (MIC) in the assay with Pseudomonas aeruginosa [1] (ATCC 15442, 24 h) turned out to be 417 µg/mL (≈ 1560 µM); with Bacillus cereus [2] it was 167 µg/mL (≈ 626 µM); with Staphylococcus aureus [4] (ATCC 6538, 24 h), 250 µg/mL (≈ 939 µM); in the assay with Escherichia coli [7] (ATCC 8099, 24 h) it was 250 µg/mL (≈ 939 µM). Further, the zone of inhibition at 1000 µg/mL in the assay with Staphylococcus aureus [3] is 8 mm; with Pseudomonas aeruginosa [5] it was 8.5 mm; with Escherichia coli [6] it was 9 mm; with Candida albicans it was 10 mm; in the assay on Bacillus cereus [8], 6 mm.

Take `Cc1ccccc1Nc1ccc(Nc2c(Cl)c(Cl)c(C#N)c(Cl)c2C#N)c2nc[nH]c(=O)c12`: the MIC in the assay with Pseudomonas aeruginosa [1] (ATCC 15442, 24 h) was found to be 83.4 µg/mL (≈ 168 µM); in the assay with Bacillus cereus [2] it was 0.5 µg/mL (≈ 1.01 µM); with Staphylococcus aureus [4] (ATCC 6538, 24 h), 52.1 µg/mL (≈ 105 µM); in the assay on Escherichia coli [7] (ATCC 8099, 24 h) it was 125 µg/mL (≈ 252 µM). For the same molecule, the zone of inhibition at 1000 µg/mL in the assay on Staphylococcus aureus [3] was 10 mm; in the assay on Pseudomonas aeruginosa [5] it was 9 mm; in the assay with Escherichia coli [6], 12.5 mm; in the assay on Bacillus cereus [8] it was 10.5 mm. The “diameter of the inhibition zone (DIZ)” value with Candida albicans is “inactive”.

Turning to `Nc1ccc(Nc2ccccc2)c2c(=O)[nH]cnc12`, the MIC with Pseudomonas aeruginosa [1] (ATCC 15442, 24 h) came to 250 µg/mL (≈ 991 µM); in the assay with Bacillus cereus [2], 125 µg/mL (≈ 495 µM); with Staphylococcus aureus [4] (ATCC 6538, 24 h), 208 µg/mL (≈ 824 µM); in the assay with Escherichia coli [7] (ATCC 8099, 24 h) it was 208 µg/mL (≈ 826 µM). Also, the “diameter of the inhibition zone (DIZ)” value in the assay with Staphylococcus aureus [3], in the assay on Escherichia coli [6] and with Candida albicans was “inactive” throughout. The zone of inhibition at 1000 µg/mL stood at 7 mm in the assay on Pseudomonas aeruginosa [5] and 9.5 mm in the assay with Bacillus cereus [8].

On to `N#Cc1c(F)c(Cl)c(Nc2ccc(Nc3ccccc3)c3c(=O)[nH]cnc23)c(C#N)c1F`, for which the MIC in the assay with Pseudomonas aeruginosa [1] (ATCC 15442, 24 h) stood at 500 µg/mL (≈ 1110 µM); with Bacillus cereus [2], 500 µg/mL (≈ 1110 µM). The zone of inhibition at 1000 µg/mL in the assay with Staphylococcus aureus [3] was found to be 8.9 mm; with Pseudomonas aeruginosa [5] it was 9.5 mm; with Candida albicans, 6 mm; in the assay with Bacillus cereus [8], 6 mm. Also, the MIC result in the assay with Staphylococcus aureus [4] and in the assay with Escherichia coli [7] was “inactive” in each case. Besides, in the assay on Escherichia coli [6], the “diameter of the inhibition zone (DIZ)” value was “inactive”.

Take `Cc1ccccc1Nc1ccc(Nc2c(Cl)c(F)c(C#N)c(F)c2C#N)c2nc[nH]c(=O)c12`: the MIC turned out to be 208 µg/mL (≈ 450 µM) in the assay with Pseudomonas aeruginosa [1] (ATCC 15442, 24 h); 52.1 µg/mL (≈ 113 µM) in the assay with Bacillus cereus [2]; 208 µg/mL (≈ 450 µM) in the assay on Staphylococcus aureus [4] (ATCC 6538, 24 h); 208 µg/mL (≈ 450 µM) in the assay on Escherichia coli [7] (ATCC 8099, 24 h). Moreover, the zone of inhibition at 1000 µg/mL is 10.3 mm in the assay on Staphylococcus aureus [3]; 9.5 mm in the assay with Pseudomonas aeruginosa [5]; 9.7 mm in the assay on Escherichia coli [6]; 7.5 mm with Candida albicans; 10.8 mm in the assay with Bacillus cereus [8].
